{
  "source": "ChEMBL document CHEMBL5046217",
  "about": "“Discovery of New Imidazo[2,1-b]thiazole Derivatives as Potent Pan-RAF Inhibitors with Promising In Vitro and In Vivo Anti-melanoma Activity” (J Med Chem, 2021)",
  "key": {"[1]": {"molecular_target": "Serine/threonine-protein kinase B-raf (Homo sapiens, UniProt P15056)", "sequence (P15056 whole entry)": "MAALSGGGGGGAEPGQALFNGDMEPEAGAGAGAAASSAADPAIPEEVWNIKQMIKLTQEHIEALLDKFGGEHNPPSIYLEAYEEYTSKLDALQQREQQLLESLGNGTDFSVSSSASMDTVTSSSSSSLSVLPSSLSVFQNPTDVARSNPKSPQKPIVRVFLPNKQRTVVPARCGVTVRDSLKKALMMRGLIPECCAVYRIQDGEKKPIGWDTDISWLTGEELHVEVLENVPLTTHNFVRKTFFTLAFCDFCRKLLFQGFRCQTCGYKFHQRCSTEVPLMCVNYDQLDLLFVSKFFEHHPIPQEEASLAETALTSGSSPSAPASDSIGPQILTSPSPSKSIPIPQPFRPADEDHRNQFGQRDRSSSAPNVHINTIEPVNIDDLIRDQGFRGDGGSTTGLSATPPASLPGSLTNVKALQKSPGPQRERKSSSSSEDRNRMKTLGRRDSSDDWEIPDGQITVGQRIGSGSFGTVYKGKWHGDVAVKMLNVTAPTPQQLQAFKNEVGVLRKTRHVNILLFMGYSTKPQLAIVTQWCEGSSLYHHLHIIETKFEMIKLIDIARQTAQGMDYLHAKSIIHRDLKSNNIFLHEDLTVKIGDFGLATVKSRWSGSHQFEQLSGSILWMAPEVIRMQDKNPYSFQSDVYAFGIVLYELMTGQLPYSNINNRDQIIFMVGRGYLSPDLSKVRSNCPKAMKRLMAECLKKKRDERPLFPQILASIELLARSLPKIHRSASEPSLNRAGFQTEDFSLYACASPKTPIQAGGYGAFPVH", "experiment": "Inhibition of human wild type BRAF using myelin basic protein as substrate in presence of [gamma-33P]ATP incubated for 40 mins by scintillation counting method", "method_in_brief": "(§1)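 Radiometric kinase assay run at Reaction Biology. Kinase (5−10 mU) in 25 mM Tris pH 7.5, 0.02 mM EGTA, 10 mM magnesium acetate with 0.66 mg/mL myelin basic protein and [γ-33P]ATP at 1 μM ATP. Reaction started with Mg-ATP and run 40 min at room temperature, then stopped with 3% phosphoric acid. Spotted on P30 filtermat, washed, scintillation counted.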"}, "[2]": {"molecular_target": "Serine/threonine-protein kinase B-raf (Homo sapiens, UniProt P15056, V600E)", "experiment": "Inhibition of human BRAF V600E mutant using myelin basic protein as substrate in presence of [gamma-33P]ATP incubated for 40 mins by scintillation counting method", "method_in_brief": "as §1"}, "[3]": {"molecular_target": "RAF proto-oncogene serine/threonine-protein kinase (Homo sapiens, UniProt P04049)", "experiment": "Inhibition of human wild type CRAF using myelin basic protein as substrate in presence of [gamma-33P]ATP incubated for 40 mins by scintillation counting method"}, "[4]": {"molecular_target": "Tyrosine-protein kinase ABL1 (Homo sapiens, UniProt P00519)", "experiment": "Inhibition of ABL1 (unknown origin) incubated for 1 hr by qPCR analysis"}, "[5]": {"molecular_target": "Serine/threonine-protein kinase/endoribonuclease IRE1 (Homo sapiens, UniProt O75460)", "experiment": "Inhibition of ERN1 (unknown origin) incubated for 1 hr by qPCR analysis", "method_in_brief": "(§2)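 Competition binding assay. Kinases were either T7-phage-tagged (grown in an E. coli BL21-derived host) or expressed in HEK-293 cells and DNA-tagged. […] Bound kinase was eluted with non-biotinylated ligand and quantified by qPCR.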"}, "[6]": {"molecular_target": "Fibroblast growth factor receptor 1 (Homo sapiens, UniProt P11362)", "sequence (P11362 whole entry)": "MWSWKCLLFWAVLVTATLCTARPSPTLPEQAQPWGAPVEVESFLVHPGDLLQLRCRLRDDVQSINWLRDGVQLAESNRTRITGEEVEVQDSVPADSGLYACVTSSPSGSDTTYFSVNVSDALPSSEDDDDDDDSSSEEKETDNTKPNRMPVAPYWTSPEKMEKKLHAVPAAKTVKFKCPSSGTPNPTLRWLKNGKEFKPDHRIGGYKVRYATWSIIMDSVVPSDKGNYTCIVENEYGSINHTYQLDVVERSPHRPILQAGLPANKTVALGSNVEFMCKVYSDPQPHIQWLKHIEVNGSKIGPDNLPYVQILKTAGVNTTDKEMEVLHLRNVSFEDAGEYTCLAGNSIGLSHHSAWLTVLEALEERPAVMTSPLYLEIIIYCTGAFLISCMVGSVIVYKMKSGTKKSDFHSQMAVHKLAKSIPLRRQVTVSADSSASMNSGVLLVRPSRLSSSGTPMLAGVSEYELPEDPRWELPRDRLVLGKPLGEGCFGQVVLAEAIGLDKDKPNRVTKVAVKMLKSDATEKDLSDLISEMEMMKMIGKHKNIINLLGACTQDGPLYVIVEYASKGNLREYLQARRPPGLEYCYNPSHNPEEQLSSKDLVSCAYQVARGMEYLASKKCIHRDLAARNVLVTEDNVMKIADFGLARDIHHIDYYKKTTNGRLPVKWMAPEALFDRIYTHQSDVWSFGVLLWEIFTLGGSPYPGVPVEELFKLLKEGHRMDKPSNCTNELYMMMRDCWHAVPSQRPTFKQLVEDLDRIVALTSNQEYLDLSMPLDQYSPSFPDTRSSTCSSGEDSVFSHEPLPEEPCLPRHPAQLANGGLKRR", "experiment": "Inhibition of FGFR1 (unknown origin) incubated for 1 hr by qPCR analysis"}, "[7]": {"molecular_target": "T1, Receptor-type tyrosine-protein kinase FLT3 (Homo sapiens, UniProt P36888)", "T1 sequence (P36888 whole entry)": "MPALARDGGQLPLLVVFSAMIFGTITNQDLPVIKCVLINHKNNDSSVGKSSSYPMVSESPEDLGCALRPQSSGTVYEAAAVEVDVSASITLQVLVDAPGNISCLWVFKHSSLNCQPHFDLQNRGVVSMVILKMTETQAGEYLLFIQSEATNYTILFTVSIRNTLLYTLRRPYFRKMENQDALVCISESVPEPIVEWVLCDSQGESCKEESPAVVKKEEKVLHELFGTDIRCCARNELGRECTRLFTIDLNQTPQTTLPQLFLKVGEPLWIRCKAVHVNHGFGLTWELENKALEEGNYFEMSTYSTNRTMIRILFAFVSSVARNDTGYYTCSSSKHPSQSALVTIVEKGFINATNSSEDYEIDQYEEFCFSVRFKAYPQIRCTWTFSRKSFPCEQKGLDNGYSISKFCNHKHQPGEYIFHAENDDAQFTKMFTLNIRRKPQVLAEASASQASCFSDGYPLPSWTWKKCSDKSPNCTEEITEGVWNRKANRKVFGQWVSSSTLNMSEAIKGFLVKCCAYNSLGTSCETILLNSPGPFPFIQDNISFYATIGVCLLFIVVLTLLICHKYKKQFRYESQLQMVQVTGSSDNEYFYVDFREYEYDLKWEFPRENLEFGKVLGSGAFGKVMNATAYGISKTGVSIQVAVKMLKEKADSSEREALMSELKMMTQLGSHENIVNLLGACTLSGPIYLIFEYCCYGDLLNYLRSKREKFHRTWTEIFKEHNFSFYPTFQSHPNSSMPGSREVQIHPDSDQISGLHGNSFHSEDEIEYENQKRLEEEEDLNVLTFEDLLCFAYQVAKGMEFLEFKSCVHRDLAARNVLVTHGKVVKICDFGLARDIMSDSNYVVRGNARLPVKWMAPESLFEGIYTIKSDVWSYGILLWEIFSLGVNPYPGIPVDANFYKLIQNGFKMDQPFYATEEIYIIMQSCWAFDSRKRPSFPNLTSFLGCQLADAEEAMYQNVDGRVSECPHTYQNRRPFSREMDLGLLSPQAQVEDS", "experiment": "Inhibition of FLT3 (unknown origin) incubated for 1 hr by qPCR analysis", "method_in_brief": "as §2"}, "[8]": {"molecular_target": "Homeodomain-interacting protein kinase 1 (Homo sapiens, UniProt Q86Z02)", "sequence (Q86Z02 whole entry)": "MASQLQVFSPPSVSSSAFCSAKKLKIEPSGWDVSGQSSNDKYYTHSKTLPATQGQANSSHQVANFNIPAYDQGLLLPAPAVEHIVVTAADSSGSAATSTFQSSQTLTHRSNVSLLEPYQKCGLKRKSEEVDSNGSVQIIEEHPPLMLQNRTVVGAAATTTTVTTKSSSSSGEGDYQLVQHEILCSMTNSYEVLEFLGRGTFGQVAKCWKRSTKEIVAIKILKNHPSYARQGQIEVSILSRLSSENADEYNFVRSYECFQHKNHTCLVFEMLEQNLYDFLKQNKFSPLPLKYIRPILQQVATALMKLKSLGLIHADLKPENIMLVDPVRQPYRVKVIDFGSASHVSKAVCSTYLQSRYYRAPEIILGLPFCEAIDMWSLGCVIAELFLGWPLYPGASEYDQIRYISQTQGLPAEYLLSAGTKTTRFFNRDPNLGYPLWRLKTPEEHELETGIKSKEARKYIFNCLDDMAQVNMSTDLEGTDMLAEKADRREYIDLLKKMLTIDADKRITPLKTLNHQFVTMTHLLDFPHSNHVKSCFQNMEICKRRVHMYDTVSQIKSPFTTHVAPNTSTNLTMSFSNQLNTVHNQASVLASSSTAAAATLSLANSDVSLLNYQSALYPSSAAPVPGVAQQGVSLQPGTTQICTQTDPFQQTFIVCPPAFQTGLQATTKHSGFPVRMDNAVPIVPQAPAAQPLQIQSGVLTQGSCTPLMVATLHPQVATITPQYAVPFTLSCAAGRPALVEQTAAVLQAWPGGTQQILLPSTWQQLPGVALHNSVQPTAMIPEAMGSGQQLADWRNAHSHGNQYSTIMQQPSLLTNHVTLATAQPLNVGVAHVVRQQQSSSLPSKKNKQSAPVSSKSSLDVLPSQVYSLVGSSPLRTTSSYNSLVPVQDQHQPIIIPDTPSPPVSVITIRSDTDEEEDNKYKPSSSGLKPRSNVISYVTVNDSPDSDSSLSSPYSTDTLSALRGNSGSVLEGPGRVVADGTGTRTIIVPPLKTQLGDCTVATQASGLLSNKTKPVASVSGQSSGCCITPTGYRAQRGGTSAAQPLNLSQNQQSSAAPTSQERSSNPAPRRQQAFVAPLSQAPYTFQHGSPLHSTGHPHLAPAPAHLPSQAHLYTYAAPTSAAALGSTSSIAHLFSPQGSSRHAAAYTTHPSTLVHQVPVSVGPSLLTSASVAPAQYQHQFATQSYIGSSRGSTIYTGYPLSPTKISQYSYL", "experiment": "Inhibition of HIPK1 (unknown origin) incubated for 1 hr by qPCR analysis", "method_in_brief": "as §2"}, "[9]": {"molecular_target": "Mitogen-activated protein kinase 8 (Homo sapiens, UniProt P45983)", "sequence (P45983 whole entry)": "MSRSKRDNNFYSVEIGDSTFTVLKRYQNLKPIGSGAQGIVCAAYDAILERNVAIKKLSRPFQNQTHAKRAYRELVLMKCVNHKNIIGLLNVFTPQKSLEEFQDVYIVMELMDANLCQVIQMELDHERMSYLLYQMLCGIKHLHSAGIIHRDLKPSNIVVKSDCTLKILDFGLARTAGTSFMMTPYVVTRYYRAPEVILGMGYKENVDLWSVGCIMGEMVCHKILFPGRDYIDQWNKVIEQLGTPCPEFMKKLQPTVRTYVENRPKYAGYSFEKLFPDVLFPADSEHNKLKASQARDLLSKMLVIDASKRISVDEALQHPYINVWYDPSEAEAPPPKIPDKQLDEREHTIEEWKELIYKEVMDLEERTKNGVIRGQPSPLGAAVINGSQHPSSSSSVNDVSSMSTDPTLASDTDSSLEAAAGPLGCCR", "experiment": "Inhibition of MAPK8 (unknown origin) incubated for 1 hr by qPCR analysis", "method_in_brief": "as §2"}, "[10]": {"molecular_target": "Mitogen-activated protein kinase 11 (Homo sapiens, UniProt Q15759)", "sequence (Q15759 whole entry)": "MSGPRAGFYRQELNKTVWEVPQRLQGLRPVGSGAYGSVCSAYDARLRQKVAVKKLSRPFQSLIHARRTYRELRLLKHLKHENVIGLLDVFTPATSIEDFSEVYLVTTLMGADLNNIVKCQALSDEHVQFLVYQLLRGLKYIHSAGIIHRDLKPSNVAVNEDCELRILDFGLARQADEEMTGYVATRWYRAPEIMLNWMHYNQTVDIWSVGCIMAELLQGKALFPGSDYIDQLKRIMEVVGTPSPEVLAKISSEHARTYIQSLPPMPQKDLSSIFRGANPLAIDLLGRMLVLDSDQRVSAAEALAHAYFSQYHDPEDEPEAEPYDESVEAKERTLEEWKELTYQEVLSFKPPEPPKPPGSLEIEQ", "experiment": "Inhibition of MAPK11 (unknown origin) incubated for 1 hr by qPCR analysis", "method_in_brief": "as §2"}, "[11]": {"molecular_target": "Mitogen-activated protein kinase 14 (Homo sapiens, UniProt Q16539)", "sequence (Q16539 whole entry)": "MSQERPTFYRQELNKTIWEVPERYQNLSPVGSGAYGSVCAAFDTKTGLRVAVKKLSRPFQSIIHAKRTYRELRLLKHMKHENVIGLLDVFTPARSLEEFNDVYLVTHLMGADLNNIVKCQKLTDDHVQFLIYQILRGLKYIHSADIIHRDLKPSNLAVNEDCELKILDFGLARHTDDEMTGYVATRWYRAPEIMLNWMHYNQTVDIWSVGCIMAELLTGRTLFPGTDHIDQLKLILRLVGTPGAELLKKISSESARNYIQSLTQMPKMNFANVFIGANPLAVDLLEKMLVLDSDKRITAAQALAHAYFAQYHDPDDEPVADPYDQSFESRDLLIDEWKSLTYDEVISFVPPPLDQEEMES", "experiment": "Inhibition of MAPK14 (unknown origin) incubated for 1 hr by qPCR analysis", "method_in_brief": "as §2"}, "[12]": {"molecular_target": "Mitogen-activated protein kinase kinase kinase 20 (Homo sapiens, UniProt Q9NYL2)", "sequence (Q9NYL2 whole entry)": "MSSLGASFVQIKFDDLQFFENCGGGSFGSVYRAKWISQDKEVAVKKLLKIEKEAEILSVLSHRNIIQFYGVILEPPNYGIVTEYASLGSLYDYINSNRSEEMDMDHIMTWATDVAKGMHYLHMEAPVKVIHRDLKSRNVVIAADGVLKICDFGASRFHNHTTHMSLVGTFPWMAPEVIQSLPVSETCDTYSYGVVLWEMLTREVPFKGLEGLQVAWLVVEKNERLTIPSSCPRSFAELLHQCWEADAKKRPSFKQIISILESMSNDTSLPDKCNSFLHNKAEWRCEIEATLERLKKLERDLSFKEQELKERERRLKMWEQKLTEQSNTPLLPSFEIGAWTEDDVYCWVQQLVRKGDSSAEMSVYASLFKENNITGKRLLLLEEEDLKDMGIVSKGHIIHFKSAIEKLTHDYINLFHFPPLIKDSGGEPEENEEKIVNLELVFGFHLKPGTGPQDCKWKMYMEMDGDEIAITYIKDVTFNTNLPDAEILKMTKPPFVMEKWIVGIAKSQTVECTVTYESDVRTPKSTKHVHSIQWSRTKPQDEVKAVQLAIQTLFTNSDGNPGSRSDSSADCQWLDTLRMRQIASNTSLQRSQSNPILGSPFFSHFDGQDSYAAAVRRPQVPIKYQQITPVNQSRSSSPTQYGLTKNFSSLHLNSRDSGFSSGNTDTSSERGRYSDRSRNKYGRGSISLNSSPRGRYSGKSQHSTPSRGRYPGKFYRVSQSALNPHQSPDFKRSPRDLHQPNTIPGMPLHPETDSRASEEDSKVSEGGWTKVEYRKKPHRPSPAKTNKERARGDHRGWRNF", "experiment": "Inhibition of ZAK (unknown origin) incubated for 1 hr by qPCR analysis", "method_in_brief": "as §2"}, "[13]": {"experiment": "Acute toxicity in Hsd:athymic nude-Foxn1nu mouse at 50 to 250 mg/kg", "format": "organism-based", "details": "in vivo, dose 50-250 mg/kg", "method_in_brief": "(§3)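 Male Hsd:Athymic Nude-Foxn1nu mice received the compound by injection at five single doses (50, 100, 250, 500 and 1000 mg/kg), with seven animals per dose group.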"}, "[14]": {"experiment": "Acute toxicity in Hsd:athymic nude-Foxn1nu mouse assessed as animal mortality at 500 to 1000 mg/kg", "format": "organism-based", "details": "in vivo, dose 500-1000 mg/kg", "method_in_brief": "as §3"}, "[15]": {"experiment": "Tmax in Sprague-Dawley rat at 5 mg/kg, po by LC-MS/MS analysis", "format": "ADME, organism-based", "details": "in vivo", "method_in_brief": "(§4)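 Male SD rats, 7−8 weeks, 250−300 g, three per group, dosed 5 mg/kg IV or PO. Vehicle was 5% DMSO/40% PEG400/55% water. Rats fasted 16 h before oral dosing. Samples taken every 30 min and measured by LC/MS/MS with carbamazepine as internal standard. Parameters from non-compartmental analysis of plasma concentration–time profiles.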"}, "[16]": {"experiment": "Cmax in Sprague-Dawley rat at 5 mg/kg, po by LC-MS/MS analysis", "format": "ADME, organism-based", "design": "route oral, dose 5 mg/kg", "details": "in vivo", "method_in_brief": "(§5)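 Male SD rats (7–8 weeks, 250–300 g), three per group, were dosed at 5 mg/kg i.v. or p.o. in 5% DMSO/40% PEG400/55% water. Rats were fasted 16 h before oral dosing. Serum was sampled every 30 min and measured by LC/MS/MS with carbamazepine as internal standard. Parameters came from non-compartmental analysis.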"}, "[17]": {"experiment": "Half life in Sprague-Dawley rat at 5 mg/kg, iv by LC-MS/MS analysis", "format": "ADME, organism-based", "details": "in vivo", "method_in_brief": "as §5"}, "[18]": {"experiment": "Half life in Sprague-Dawley rat at 5 mg/kg, po by LC-MS/MS analysis", "format": "ADME, organism-based", "details": "in vivo", "method_in_brief": "as §5"}, "[19]": {"experiment": "Clearance in Sprague-Dawley rat at 5 mg/kg, iv by LC-MS/MS analysis", "format": "ADME, organism-based", "details": "in vivo", "method_in_brief": "as §5"}, "[20]": {"experiment": "Volume of distribution in Sprague-Dawley rat at 5 mg/kg, iv by LC-MS/MS analysis", "format": "ADME, organism-based", "details": "in vivo", "method_in_brief": "as §4"}, "[21]": {"experiment": "Oral bioavailability in Sprague-Dawley rat at 5 mg/kg by LC-MS/MS analysis", "format": "ADME, organism-based", "details": "in vivo", "method_in_brief": "as §4"}, "[22]": {"experiment": "Apparent permeability across apical to basolateral side in human Caco-2 cells at 5 uM measured every 15 mins for 1 hr by LC-MS/MS analysis", "format": "ADME, cell-based"}, "[23]": {"experiment": "Apparent permeability across basolateral to apical side in human Caco-2 cells at 5 uM measured every 15 mins for 1 hr by LC-MS/MS analysis", "format": "ADME, cell-based"}, "[24]": {"experiment": "Stability in human plasma assessed as parent compound remaining at 10 uM measured after 30 mins by LC-MS analysis", "format": "ADME, cell-free", "details": "read-out: Stability", "method_in_brief": "(§6)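 About 10 μM compound shaken in human or rat plasma at 37 °C for 30 and 120 min. Acetonitrile added, samples centrifuged at 4 °C, and remaining parent in the supernatant quantified by LC−MS. Procaine and diltiazem run as references.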"}, "[25]": {"experiment": "Stability in human plasma assessed as parent compound remaining at 10 uM measured after 120 mins by LC-MS analysis", "format": "ADME, cell-free", "details": "read-out: Stability", "method_in_brief": "as §6"}, "[26]": {"experiment": "Stability in rat plasma assessed as parent compound remaining at 10 uM measured after 30 mins by LC-MS analysis", "format": "ADME, cell-free", "details": "read-out: Stability", "method_in_brief": "as §6"}, "[27]": {"experiment": "Stability in rat plasma assessed as parent compound remaining at 10 uM measured after 120 mins by LC-MS analysis", "format": "ADME, cell-free", "details": "read-out: Stability", "method_in_brief": "as §6"}},
  "note": "pIC50: −log10 of the molar value.",
  "data": [
    {"smiles": "CN1CCN(CCNc2nccc(-c3c(-c4cccc(O)c4)nc4sccn34)n2)S1(=O)=O", "values": [
      {"measurement": "pIC50", "setting": "[1]", "result": 8.70},
      {"measurement": "pIC50", "setting": "[2]", "result": 10.15},
      {"measurement": "pIC50", "setting": "[3]", "result": 8.95},
      {"measurement": "pIC50", "setting": "[4]", "result": 4.91},
      {"measurement": "pIC50", "setting": "[5]", "result": 4.95},
      {"measurement": "pIC50", "setting": "[6]", "result": 4.87},
      {"measurement": "pIC50", "setting": "[7]", "result": 5.82},
      {"measurement": "pIC50", "setting": "[8]", "result": 5.42},
      {"measurement": "pIC50", "setting": "[9]", "result": 6.04},
      {"measurement": "pIC50", "setting": "[10]", "result": 6.09},
      {"measurement": "pIC50", "setting": "[11]", "result": 5.99},
      {"measurement": "pIC50", "setting": "[12]", "result": 5.05},
      {"measurement": "Activity", "setting": "[13]", "result": "Non-Toxic"},
      {"measurement": "Activity", "setting": "[14]", "result": "Toxic"},
      {"measurement": "Tmax", "setting": "[15]", "result": 2.08, "unit": "h"},
      {"measurement": "Cmax", "setting": "[16]", "result": 96.9, "unit": "ng/mL"},
      {"measurement": "half-life", "setting": "[17]", "result": 103, "unit": "min"},
      {"measurement": "half-life", "setting": "[18]", "result": 201, "unit": "min"},
      {"measurement": "clearance", "setting": "[19]", "result": 2.07, "unit": "mL/min/kg"},
      {"measurement": "Vd", "setting": "[20]", "result": 0.578, "unit": "L/kg"},
      {"measurement": "bioavailability", "setting": "[21]", "result": 6.59, "unit": "%"},
      {"measurement": "Papp A→B at 1 h, 5 µM", "setting": "[22]", "result": 14.2, "unit": "×10⁻⁶ cm/s"},
      {"measurement": "Papp B→A at 1 h, 5 µM", "setting": "[23]", "result": 21.8, "unit": "×10⁻⁶ cm/s"},
      {"measurement": "remaining at 0.5 h, 10 µM", "setting": "[24]", "result": 97.2, "unit": "%"},
      {"measurement": "remaining at 2 h, 10 µM", "setting": "[25]", "result": 95.4, "unit": "%"},
      {"measurement": "remaining at 0.5 h, 10 µM", "setting": "[26]", "result": 90.6, "unit": "%"},
      {"measurement": "remaining at 2 h, 10 µM", "setting": "[27]", "result": 76.6, "unit": "%"}
    ]}
  ]
}
